Measurements: ChEMBL document CHEMBL3120060, “Synthesis, in vitro anticancer evaluation and in silico studies of novel imidazo[2,1-b]thiazole derivatives bearing pyrazole moieties” (2014)

How the values were obtained:
Format in all cases: functional
K562 = test: Cytotoxicity against human K562 cells assessed as cell growth at 10 uM after 48 hrs by SRB assay; settings: K562, 48 h, read-out: Activity
Outline: (§1)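 NCI-60 single-dose screen. Cell lines grown in RPMI 1640 with 5% FBS and 2 mM L-glutamine, plated at 5000–40,000 cells/well according to doubling time, then preincubated 24 h at 37 °C in 5% CO2. Compounds dissolved in DMSO, tested at 10^-5 M for 48 h. Adherent cells fixed with cold TCA (10% final) and stained with 0.4% SRB in 1% acetic acid. Growth expressed as percent of untreated control.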

SR = test: Cytotoxicity against human SR cells assessed as cell growth at 10 uM after 48 hrs by SRB assay; settings: read-out: Activity
Outline: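 Leukemia line, NCI-60 single-dose screen at 10^-5 M. Cells are grown in RPMI 1640 with 5% FBS and 2 mM L-glutamine, plated by doubling time, and preincubated 24 h at 37 °C with 5% CO2. After 48 h drug exposure, settled cells are fixed with 80% TCA (final 16%) and stained with SRB. Percent growth is calculated against untreated control and time-zero plates.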

SNB-75 = test: Cytotoxicity against human SNB75 cells assessed as cell growth at 10 uM after 48 hrs by SRB assay; settings: SNB-75, 48 h, read-out: Activity; outline: as §1
RPMI-8226 = test: Cytotoxicity against human RPMI8226 cells assessed as cell growth at 10 uM after 48 hrs by SRB assay; settings: RPMI-8226, 48 h, read-out: Activity; outline: as §1
OVCAR-3 = test: Cytotoxicity against human OVCAR3 cells assessed as cell growth at 10 uM after 48 hrs by SRB assay; settings: OVCAR-3, 48 h, read-out: Activity; outline: as §1
LOX IMVI = test: Cytotoxicity against human LOXIMVI cells assessed as cell growth at 10 uM after 48 hrs by SRB assay; settings: read-out: Activity; outline: as §1
MOLT-4 = test: Cytotoxicity against human MOLT4 cells assessed as cell growth at 10 uM after 48 hrs by SRB assay; settings: MOLT-4, 48 h, read-out: Activity; outline: as §1
[1] = Cytotoxicity against human UO31 cells assessed as cell growth at 10 uM after 48 hrs by SRB assay; settings: UO-31, 48 h, read-out: Activity
Outline: (§2)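 NCI-60 single-dose screen at 10^-5 M. Adherent lines are grown in RPMI 1640 with 5% FBS and 2 mM L-glutamine, seeded at 5000–40,000 cells/well by doubling time, and preincubated 24 h at 37 °C in 5% CO2. Drug is added from DMSO stock diluted in medium, then 48 h. Cells are fixed in cold TCA (final 10%) for 60 min and stained with 0.4% SRB in 1% acetic acid. Growth is expressed as % of untreated control using time-zero plates.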

SF-295 = test: Cytotoxicity against human SF295 cells assessed as cell growth at 10 uM after 48 hrs by SRB assay; settings: SF-295, 48 h, read-out: Activity; outline: as §1
[2] = Cytotoxicity against human OVCAR4 cells assessed as cell growth at 10 uM after 48 hrs by SRB assay; settings: OVCAR-4, 48 h, read-out: Activity; outline: as §1
M14 = test: Cytotoxicity against human M14 cells assessed as cell growth at 10 uM after 48 hrs by SRB assay; settings: M14, 48 h, read-out: Activity; outline: as §1
CAKI-1 = test: Cytotoxicity against human CAKI-1 cells assessed as cell growth at 10 uM after 48 hrs by SRB assay; settings: CAKI-1, 48 h, read-out: Activity; outline: as §1
[3] = Cytotoxicity against human UACC257 cells assessed as cell growth at 10 uM after 48 hrs by SRB assay; settings: UACC-257, 48 h, read-out: Activity; outline: as §2
A498 = test: Cytotoxicity against human A498 cells assessed as cell growth at 10 uM after 48 hrs by SRB assay; settings: A498, 48 h, read-out: Activity; outline: as §1
IGROV-1 = test: Cytotoxicity against human IGROV1 cells assessed as cell growth at 10 uM after 48 hrs by SRB assay; settings: IGROV-1, 48 h, read-out: Activity; outline: as §1
HCT-15 = test: Cytotoxicity against human HCT15 cells assessed as cell growth at 10 uM after 48 hrs by SRB assay; settings: HCT-15, 48 h, read-out: Activity; outline: as §1
HCC 2998 = test: Cytotoxicity against human HCC2998 cells assessed as cell growth at 10 uM after 48 hrs by SRB assay; settings: HCC 2998, 48 h, read-out: Activity; outline: as §1
SF-539 = test: Cytotoxicity against human SF539 cells assessed as cell growth at 10 uM after 48 hrs by SRB assay; settings: SF-539, 48 h, read-out: Activity; outline: as §1
786-0 = test: Cytotoxicity against human 786-0 cells assessed as cell growth at 10 uM after 48 hrs by SRB assay; settings: 786-0, 48 h, read-out: Activity; outline: as §1
TK-10 = test: Cytotoxicity against human TK10 cells assessed as cell growth at 10 uM after 48 hrs by SRB assay; settings: TK-10, 48 h, read-out: Activity; outline: as §2
OVCAR-8 = test: Cytotoxicity against human OVCAR8 cells assessed as cell growth at 10 uM after 48 hrs by SRB assay; settings: OVCAR-8, 48 h, read-out: Activity; outline: as §1
[4] = Cytotoxicity against human NCI-ADR-RES cells assessed as cell growth at 10 uM after 48 hrs by SRB assay; settings: read-out: Activity; outline: as §1
U-251 = test: Cytotoxicity against human U251 cells assessed as cell growth at 10 uM after 48 hrs by SRB assay; settings: U-251, 48 h, read-out: Activity; outline: as §2
SK-MEL-28 = test: Cytotoxicity against human SK-MEL-28 cells assessed as cell growth at 10 uM after 48 hrs by SRB assay; settings: SK-MEL-28, 48 h, read-out: Activity; outline: as §1
RXF 393 = test: Cytotoxicity against human RXF393 cells assessed as cell growth at 10 uM after 48 hrs by SRB assay; settings: RXF 393, 48 h, read-out: Activity; outline: as §1
[5] = Cytotoxicity against human Hs578T cells assessed as cell growth at 10 uM after 48 hrs by SRB assay; settings: Hs-578T, read-out: Activity; outline: as §1
DU-145 = test: Cytotoxicity against human DU145 cells assessed as cell growth at 10 uM after 48 hrs by SRB assay; settings: DU-145, 48 h, read-out: Activity; outline: as §1
KM12 = test: Cytotoxicity against human KM12 cells assessed as cell growth at 10 uM after 48 hrs by SRB assay; settings: KM12, 48 h, read-out: Activity; outline: as §1
Malme-3M = test: Cytotoxicity against human MALME-3M cells assessed as cell growth at 10 uM after 48 hrs by SRB assay; settings: read-out: Activity; outline: as §1

Row | Compound | growth at 10 µM (K562) [%] | growth at 10 µM (SR) [%] | growth at 10 µM (SNB-75) [%] | growth at 10 µM (RPMI-8226) [%] | growth at 10 µM (OVCAR-3) [%] | growth at 10 µM (LOX IMVI) [%] | growth at 10 µM (MOLT-4) [%] | growth at 10 µM [1] [%] | growth at 10 µM [2] [%] | growth at 10 µM (M14) [%] | growth at 10 µM (CAKI-1) [%] | growth at 10 µM [3] [%] | growth at 10 µM (A498) [%] | growth at 10 µM (IGROV-1) [%] | growth at 10 µM (HCT-15) [%] | growth at 10 µM (HCC 2998) [%] | growth at 10 µM (SF-539) [%] | growth at 10 µM (786-0) [%] | growth at 10 µM (TK-10) [%] | growth at 10 µM (OVCAR-8) [%] | also measured
1 | Cc1cc(C)n(-c2cn3c(-c4ccc(Cl)cc4)csc3n2)n1 | 83.1 | 65.8 | 69.2 | 68.2 | 107 | 91.9 | 81.3 | 89.6 | 81.9 | 101 | 78.6 | 104 | 85.7 | 108 | 95.5 | 102 | 104 | 102 | 128 | 91.5 | growth at 10 µM (SF-295): 82.5%; growth at 10 µM [4]: 100%; growth at 10 µM (U-251): 87.8%; growth at 10 µM (SK-MEL-28): 97.9%; growth at 10 µM (RXF 393): 93.5%; growth at 10 µM [5]: 94.3%; growth at 10 µM (DU-145): 113%; growth at 10 µM (KM12): 99.9%; growth at 10 µM (Malme-3M): 93.1%
2 | Cc1ccc(-c2csc3nc(-n4nc(C)cc4C)cn23)cc1 | 109 | 81 | 85.9 | 90.3 | 115 | 92.8 | 98.4 | 94.4 | 97.8 | 104 | 83.5 | 108 | 103 | 107 | 101 | 107 | 109 | 105 | 141 | 96 | growth at 10 µM (SF-295): 88.5%; growth at 10 µM [4]: 98.5%; growth at 10 µM (U-251): 95%; growth at 10 µM (SK-MEL-28): 94.8%; growth at 10 µM (RXF 393): 105%; growth at 10 µM [5]: 97%; growth at 10 µM (DU-145): 116%; growth at 10 µM (KM12): 108%; growth at 10 µM (Malme-3M): 114%
3 | CC1=NN(c2cn3c(-c4ccc(C)cc4)csc3n2)C(=O)C1 | 80.5 | 73.3 | 79.1 | 93.6 | 110 | 93 | 78.9 | 71.6 | 99.9 | 99.2 | 84.5 | 100 | 99.2 | 101 | 103 | 103 | 102 | 101 | 135 | 102 | growth at 10 µM [4]: 99.3%; growth at 10 µM (U-251): 94.1%; growth at 10 µM (SK-MEL-28): 98.5%; growth at 10 µM (RXF 393): 95.9%; growth at 10 µM [5]: 109%; growth at 10 µM (DU-145): 113%; growth at 10 µM (KM12): 104%; growth at 10 µM (Malme-3M): 107%
4 | O=C1CC(=O)N(c2cn3c(-c4ccccc4)csc3n2)N1 | 94.2 | 83 | 63.1 | 93 | 99 | 86.9 | 101 | 59.6 | 81.2 | 101 | 75.9 | 97.6 | 78.4 | 91.5 | 91.2 | 103 | 88.2 | 104 | 131 | 89.8 | growth at 10 µM [4]: 94.3%; growth at 10 µM (U-251): 84.2%; growth at 10 µM (SK-MEL-28): 96.4%; growth at 10 µM (RXF 393): 89.7%; growth at 10 µM [5]: 101%; growth at 10 µM (DU-145): 106%; growth at 10 µM (KM12): 101%; growth at 10 µM (Malme-3M): 141%
5 | O=C1CN2C(c3ccccc3)=CSC2=N1 | 88.8 | 86 | 61 | 94.4 | 111 | 89.4 | 95.4 | 61.3 | 97.7 | 99.9 | 78.7 | 103 | 111 | 104 | 95.9 | 97.8 | 97.5 | 104 | 125 | 97.9 | growth at 10 µM [4]: 99.6%; growth at 10 µM (U-251): 93.9%; growth at 10 µM (SK-MEL-28): 105%; growth at 10 µM (RXF 393): 102%; growth at 10 µM [5]: 103%; growth at 10 µM (DU-145): 112%; growth at 10 µM (KM12): 111%; growth at 10 µM (Malme-3M): 102%
